According to ChEMBL document CHEMBL1828516, “Discovery of novel alkylated (bis)urea and (bis)thiourea polyamine analogues with potent antimalarial activities” (J Med Chem, 2011):
Calls of active or inactive are those of the source. The calls are words filed in the database; no cut-off is given here.

Assays:
Plasmodium falciparum [1] = assay: Resistance ratio of IC50 for Plasmodium falciparum W2 to IC50 for Plasmodium falciparum 3D7; format: functional
Outline: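 Ratio of W2 IC50 to 3D7 IC50, both from the 96 h SYBR Green I fluorescence assay.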

[2] = Selectivity index, ratio of GI50 for human HepG2 cells to IC50 for Plasmodium falciparum 3D7; format: functional
Plasmodium falciparum [3] = assay: Antimalarial activity against drug-sensitive Plasmodium falciparum 3D7 infected in human erythrocytes after 96 hrs by SYBR Green I-based fluorescence assay; format: functional, organism-based; conditions: 3D7, 96 h
Outline: (§1)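 Ring-stage cultures synchronized with 10% D-sorbitol, grown in O+ human erythrocytes in RPMI-1640 with HEPES, hypoxanthine, glucose, gentamycin and Albumax II under 5% CO2/5% O2/90% N2 at 37°C. Compounds in DMSO (<0.013%), serially diluted, added at 1% parasitemia, 2% hematocrit. Static 96 h incubation, then SYBR Green I lysis buffer for 1 h in dark. Fluorescence at ex 485/em 538 nm.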

Plasmodium falciparum [4] = assay: Antimalarial activity against Plasmodium falciparum assessed as inhibition of DNA replication at 2 times IC50 after 72 hrs by FITC-SYBR Green I-based flow cytometry; format: functional, organism-based
Plasmodium falciparum [5] = assay: Antimalarial activity against Plasmodium falciparum assessed as increase in 1N ring or trophozoite stage parasites at 2 times IC50 after 72 hrs by FITC-SYBR Green I-based flow cytometry; format: functional, organism-based
Plasmodium falciparum [6] = assay: Cytostatic activity against Plasmodium falciparum 3D7 infected in human erythrocytes at 2 times IC50 after 72 hrs by giemsa staining method; format: functional, organism-based
Outline: (§2)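 P. falciparum 3D7 in O+ human erythrocytes, treated at 2xIC50 for 72 h. Parasitemia scored microscopically on Giemsa-stained smears, counting 100 parasites per slide 10x, alongside SYBR Green I DNA quantitation. Parasitemia compared at 0 h and 72 h. Three independent experiments in triplicate, mean ± S.E.; Student t-test, P<0.05.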

Plasmodium falciparum [7] = assay: Antimalarial activity against antifolate-resistant Plasmodium falciparum W2 infected in human erythrocytes after 96 hrs by SYBR Green I-based fluorescence assay; format: functional, organism-based; conditions: W2, 96 h; outline: as §1
Plasmodium falciparum [8] = assay: Antimalarial activity against Plasmodium falciparum 3D7 infected in human erythrocytes assessed as decrease in parasitemia at 2 times IC50 after 72 hrs by giemsa staining method; format: functional, organism-based; outline: as §2
Plasmodium falciparum [9] = assay: Antimalarial activity against Plasmodium falciparum assessed as reduction in 2N schizont stage parasites at 2 times IC50 after 72 hrs by FITC-SYBR Green I-based flow cytometry; format: functional, organism-based
HepG2 = assay: Cytotoxicity against human HepG2 cells after 48 hrs by lactate dehydrogenase assay; format: cell-based; conditions: hepg2, 48 h
Outline: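 HepG2 cells in DMEM with 10% heat-inactivated FBS, 37°C, 5% CO2. Cells pelleted at 250xg, supernatant LDH activity read colorimetrically as NADH at 450 nm after 30 min at room temperature. Duplicate, at least two biological repeats, mean ± S.E.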

Plasmodium falciparum [10] = assay: Antimalarial activity against Plasmodium falciparum assessed as reduction in >2N schizont stage parasites at 2 times IC50 after 72 hrs by FITC-SYBR Green I-based flow cytometry; format: functional, organism-based
Plasmodium falciparum [11] = assay: Antimalarial activity against […] Plasmodium falciparum HB3 infected in human erythrocytes after 96 hrs by SYBR Green I-based fluorescence assay; format: functional, organism-based; conditions: HB3, 96 h; outline: as §1
Plasmodium falciparum [12] = assay: Antimalarial activity against Plasmodium falciparum assessed as inhibition of nuclear division measuring 1N ring or trophozoite stage parasites at 2 times IC50 after 72 hrs by FITC-SYBR Green I-based flow cytometry (reference value: 28 %); format: functional; set-up: scale not given: the % may be the effect or the level left
Plasmodium falciparum [13] = assay: Antimalarial activity against Plasmodium falciparum assessed as inhibition of nuclear division measuring 2N schizont stage parasites at 2 times IC50 after 72 hrs by FITC-SYBR Green I-based flow cytometry (reference value: 38 %); format: functional; set-up: scale not given: the % may be the effect or the level left
Plasmodium falciparum [14] = assay: Antimalarial activity against Plasmodium falciparum 3D7 infected in human erythrocytes assessed as decrease in parasitemia at 2 times IC50 up to 72 hrs by SYBR Green I-based fluorescence assay in the presence of putrescine; format: functional, organism-based
Outline: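 Early-ring 3D7 cultures treated at 2xIC50 with 1 mM putrescine added after 24 h or 48 h, then incubated a further 24 or 48 h. Parasitemia followed over 72 h by SYBR Green I lysis fluorescence, as in the MSF assay. At least three biological repeats in duplicate, mean ± S.E.; two-way ANOVA, P<0.05.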

Plasmodium falciparum [15] = assay: Antimalarial activity against Plasmodium falciparum assessed as inhibition of nuclear division measuring >2N schizont stage parasites at 2 times IC50 after 72 hrs by FITC-SYBR Green I-based flow cytometry (reference value: 34 %); format: functional; set-up: scale not given: the % may be the effect or the level left
Trypanosoma brucei = assay: Antitrypanosomal activity against Trypanosoma brucei; format: functional, organism-based

SMILES | IC50 (Plasmodium falciparum [3]) [µM] | DNA replication inhibition (active/inactive) (Plasmodium falciparum [4]) | Activity (Plasmodium falciparum [5]) | IC50 (Plasmodium falciparum [7]) [µM] | Activity (Plasmodium falciparum [8]) | Activity (Plasmodium falciparum [9]) | GI50 (HepG2) [µM] | Activity (Plasmodium falciparum [10]) | IC50 (Plasmodium falciparum [11]) [µM] | also measured
Cl.Cl.S=C(NCCCNCCCCNCCCNC(=S)NCc1ccccc1)NCc1ccccc1 | 0.355 | inactive | inactive | 0.066 | inactive | inactive | > 200 | inactive | – | Ratio IC50 (Plasmodium falciparum [1]): 0.19; Selectivity Index [2]: >500; Activity (Plasmodium falciparum [6]): Active
CC(=N)NCCCNCCCCNCCCNC(C)=N | 80 | – | – | – | – | – | – | – | 14.2 | –
CC(=N)NCCCNCCCNCCCNC(C)=N | 147 | – | – | – | – | – | – | – | 110 | –
Cl.Cl.S=C(NCCCNCCCCCCNCCCNC(=S)NCc1ccccc1)NCc1ccccc1 | 0.106 | Active | Active | 0.198 | Active | Active | > 200 | Active | – | Ratio IC50 (Plasmodium falciparum [1]): 1.9; Selectivity Index [2]: >1500
CC(=N)NCCCNCCCCCCCNCCCNC(C)=N | – | – | – | – | – | – | – | – | 70.3 | –
CCNC(=S)NCCCNCCCCCCNCCCNC(=S)NCC | 1.35 | – | – | – | – | – | – | – | – | –
Cl.Cl.S=C(NCCCNCCCCCCNCCCNC(=S)NC(c1ccccc1)c1ccccc1)NC(c1ccccc1)c1ccccc1 | 0.211 | Active | Active | 0.256 | Active | Active | > 200 | Active | – | Ratio IC50 (Plasmodium falciparum [1]): 1.2; Selectivity Index [2]: >500
Cl.Cl.O=C(NCCCNCCCCCCCNCCCNC(=O)NCC(c1ccccc1)c1ccccc1)NCC(c1ccccc1)c1ccccc1 | 0.1 | Active | Active | 0.14 | Active | Active | 33.8 | Active | – | Ratio IC50 (Plasmodium falciparum [1]): 1.4; Selectivity Index [2]: 338
Cl.Cl.O=C(NCCCNCCCCCCCNCCCNC(=O)NC(c1ccccc1)c1ccccc1)NC(c1ccccc1)c1ccccc1 | 0.131 | Active | Active | 0.221 | Active | Active | > 200 | Active | – | Ratio IC50 (Plasmodium falciparum [1]): 1.7; Selectivity Index [2]: >1500
S=C(NCCCNCCCCCCCNCCCNC(=S)NC(c1ccccc1)c1ccccc1)NC(c1ccccc1)c1ccccc1 | 0.641 | – | – | – | – | – | – | – | 0.138 | –
O=C(NCCCNCCCCCCNCCCNC(=O)NCc1ccccc1)NCc1ccccc1 | 0.339 | – | – | – | – | – | – | – | – | –
S=C(NCCCNCCCCCCNCCCNC(=S)NCC(c1ccccc1)c1ccccc1)NCC(c1ccccc1)c1ccccc1 | 0.436 | – | – | – | – | – | – | – | – | –
S=C(NCCCNCCCCNCCCNC(=S)NCC(c1ccccc1)c1ccccc1)NCC(c1ccccc1)c1ccccc1 | 0.329 | Active | Active | 0.2 | Active | Active | 18.9 | Active | 0.17 | –
S=C(NCCCNCCCNCCCNC(=S)NC(c1ccccc1)c1ccccc1)NC(c1ccccc1)c1ccccc1 | 1.08 | – | – | – | – | – | – | – | 0.766 | –
Cl.Cl.O=C(NCCCNCCCCCCNCCCNC(=O)Nc1ccccc1)Nc1ccccc1 | 0.088 | Active | Active | 0.026 | Active | Active | 619 | Active | – | Ratio IC50 (Plasmodium falciparum [1]): 0.3; Selectivity Index [2]: 7038
Cl.Cl.S=C(NCCCNCCCCCCCNCCCNC(=S)NCC(c1ccccc1)c1ccccc1)NCC(c1ccccc1)c1ccccc1 | 0.405 | Active | Active | 0.183 | Active | Active | 24.7 | Active | – | Activity (Plasmodium falciparum [12]): 78%; Activity (Plasmodium falciparum [13]): 20%; Activity (Plasmodium falciparum [14]): Active; Activity (Plasmodium falciparum [15]): 2%
O=C(NCCCNCCCCNCCCNC(=O)NCC(c1ccccc1)c1ccccc1)NCC(c1ccccc1)c1ccccc1 | 0.408 | – | – | – | – | – | – | – | – | –

SMILES | IC50 (Plasmodium falciparum [3]) [µM] | DNA replication inhibition (active/inactive) (Plasmodium falciparum [4]) | Activity (Plasmodium falciparum [5]) | IC50 (Plasmodium falciparum [7]) [µM] | Activity (Plasmodium falciparum [8]) | Activity (Plasmodium falciparum [9]) | GI50 (HepG2) [µM] | Activity (Plasmodium falciparum [10]) | IC50 (Plasmodium falciparum [11]) [µM] | also measured
O=C(NCCCNCCCCNCCCNC(=O)NCCC(c1ccccc1)c1ccccc1)NCCC(c1ccccc1)c1ccccc1 | 0.657 | – | – | – | – | – | – | – | 0.517 | –
O=C(NCCCNCCCCNCCCNC(=O)NC(c1ccccc1)c1ccccc1)NC(c1ccccc1)c1ccccc1 | 0.691 | – | – | – | – | – | – | – | – | –
O=C(NCCCNCCCNCCCNC(=O)NCCC(c1ccccc1)c1ccccc1)NCCC(c1ccccc1)c1ccccc1 | 0.653 | – | – | – | – | – | – | – | – | –
S=C(NCCCNCCCNCCCNC(=S)NCCC(c1ccccc1)c1ccccc1)NCCC(c1ccccc1)c1ccccc1 | 1.43 | – | – | – | – | – | – | – | 1.64 | –
S=C(NCCCNCCCCCCNCCCNC(=S)Nc1ccccc1)Nc1ccccc1 | 0.846 | – | – | – | – | – | – | – | – | –
CCNC(=O)NCCCNCCCCCCNCCCNC(=O)NCC | > 15 | – | – | – | – | – | – | – | – | –
S=C(NCCCNCCCCNCCCNC(=S)NCCC(c1ccccc1)c1ccccc1)NCCC(c1ccccc1)c1ccccc1 | 0.528 | – | – | – | – | – | – | – | 1.03 | –
CCCNC(=O)NCCCNCCCCCCNCCCNC(=O)NCCC | 14.1 | – | – | – | – | – | – | – | – | –
N=C(NCCCNCCCCCCCNCCCNC(=N)NC(=N)NCCC(c1ccccc1)c1ccccc1)NC(=N)NCCC(c1ccccc1)c1ccccc1 | 0.298 | – | – | – | – | – | – | – | 0.224 | IC50 (Trypanosoma brucei): 0.09 µM
Cl.Cl.S=C(NCCCNCCCCCCCNCCCNC(=S)NCCC(c1ccccc1)c1ccccc1)NCCC(c1ccccc1)c1ccccc1 | 0.253 | Active | Active | 0.147 | Active | Active | 24.5 | Active | 0.256 | Ratio IC50 (Plasmodium falciparum [1]): 0.58; Selectivity Index [2]: 97
CCCNC(=S)NCCCNCCCCCCNCCCNC(=S)NCCC | 0.425 | – | – | – | – | – | – | – | – | –
O=C(NCCCNCCCCNCCCNC(=O)NCc1ccccc1)NCc1ccccc1 | 3.48 | – | – | – | – | – | – | – | > 1 | –
S=C(NCCCNCCCCCCNCCCNC(=S)NCCC(c1ccccc1)c1ccccc1)NCCC(c1ccccc1)c1ccccc1 | 0.31 | – | – | – | – | – | – | – | – | –
Cl.Cl.O=C(NCCCNCCCCCCCNCCCNC(=O)NCCC(c1ccccc1)c1ccccc1)NCCC(c1ccccc1)c1ccccc1 | 0.144 | Active | Active | 0.163 | Active | Active | 23.9 | Active | 0.2 | Ratio IC50 (Plasmodium falciparum [1]): 1.13; Selectivity Index [2]: 166
S=C(NCCCNCCCNCCCNC(=S)NCC(c1ccccc1)c1ccccc1)NCC(c1ccccc1)c1ccccc1 | 1.32 | – | – | – | – | – | – | – | 0.715 | –
S=C(NCCCNCCCCNCCCNC(=S)NC(c1ccccc1)c1ccccc1)NC(c1ccccc1)c1ccccc1 | 0.433 | – | – | – | – | – | – | – | 0.317 | –
